Results reported in publication PMC7416514 (Clinical & experimental metastasis, 2011).
Several values for one entry are separate records, joined by “and”; a condition that tells them apart may be missing. Identical values can stand only once.

How the values were obtained:
[1] = phase I study in 40 patients ref 6; cited from earlier work
[2] = test system: 231-BR cells; test: 231-BR experimental brain metastasis prevention model; format: in vivo, nu/nu NRC mice; settings: for Micrometastases Mean: vehicle 239
Method in brief: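 Female nu/nu NRC mice, 5–7 weeks old, received 175,000 231-BR cells into the left cardiac ventricle. On day 3 they were randomised to test compound or vehicle (2% Cremophor EL, 2% N,N-dimethylacetamide in acidified pH 5 water). Brains were bisected sagittally; ten serial 10-micron sections every 300 microns through the right hemisphere were scored at 50×. Micro and large (>300 micron) lesions are given as mean per section, from two experiments combined, by mixed-model ANOVA with Dunnett adjustment.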

[3] = test system: 231-BR cells; test: MTT-based viability assay; format: cell-based; settings: Homo sapiens, 48 h, read-out: IC50 viability of 231-BR cells
Method in brief: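 231-BR cells in 10% FBS had continuous exposure to test compound over 1–100 nM for 48 h, then an MTT viability read-out. Viability is expressed as percent of vehicle control. There were three separate experiments with n = 4 per point; log10-transformed data went to mixed-model ANOVA with Dunnett post-hoc comparison.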

[4] = Preliminary dose finding experiments; format: in vivo; settings: 75 mg/kg, intraperitoneally every other day, mice
[5] = Whole body autoradiography tissue uptake; format: in vivo, rats; settings: rat, single 12.5 mg/kg dose
Method in brief: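 Rats received a single dose of [14C]-labelled test compound and were sacrificed at timed points up to 24 h. Radioactivity in whole-body sections (brain, striatum, blood) was quantified by phosphoimager against 14C autoradiography standards. Results are μg equivalents/g tissue; limit of quantitation 0.051 μg equivalents/g.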

[6] = test system: 231-BR cells; test: Western blot of apoptotic markers and phosphorylated Histone H3; format: cell-based, human
Method in brief: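 231-BR cells were treated with test compound at 5 or 10 nM for the indicated times, then lysed and run on SDS-PAGE with immunoblotting. Antibodies: PLK-1, phospho-histone H3, cleaved and total caspase 9, 8 and 3. Tubulin served as the loading control.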

[7] = test system: 231-BR cells; test: Clonogenic survival assay with irradiation; format: cell-based, human; settings: 40 nM, 2 h prior to irradiation, surviving fraction of 0.1
[8] = test system: 231-BR cells; test: Survival study in 231-BR brain metastasis model; format: in vivo, nu/nu NRC mice; settings: 50 mg/kg
[9] = test system: TP53 mutant cells; settings: cited from earlier work

## C[C@@H](Oc1cc(-n2cnc3ccc(CN4CCN(C)CC4)cc32)sc1C(N)=O)c1ccccc1C(F)(F)F [GSK461364A]
[1]
  limiting toxicities: neutropenia, thrombocytopenia and bone marrow suppression
  phospho-Histone H3 (pHH3) in circulating tumor cells: Increased
[2]; 25 mg/kg IP every other day for 27 days from day 3
  Micrometastases Mean: 177 lesions/ section
[2]; 25 mg/kg, statistically insignificant
  reduction in micrometastases vs vehicle: 26%
[2]; 50 mg/kg IP every other day for 27 days from day 3
  Micrometastases Mean: 159 lesions/ section
[2]; 50 mg/kg, treatment started 3 days post-injection
  decline in large brain metastases vs vehicle: 62%
[3]
  IC50: ~5 nM
[4]
  toxicity in dose finding: toxic causing acute weight loss
[5]; 0.5 h
  Tissue uptake, Brain: 3.192 μg equivalents/g tissue
  Tissue uptake, Brain (striatum): 4.283 μg equivalents/g tissue
  Tissue uptake, Choroid plexus: 32.560 μg equivalents/g tissue
  Tissue uptake, Meninges: 10.305 μg equivalents/g tissue
[5]; 0.5 h, listed as [^14C]GSK461364A, 12.5 mg/kg
  Tissue uptake, Blood (cardiac): 2.4 μg equivalents/g tissue and 2.396^a μg equivalents/g tissue
[5]; 30 min post-injection
  Drug uptake in the brain or striatum: 3.2–4.3 μg equivalents/g of tissue
[5]; 2 h
  Tissue uptake, Blood (cardiac): 0.730 μg equivalents/g tissue
  Tissue uptake, Brain: 0.363 μg equivalents/g tissue
  Tissue uptake, Brain (striatum): 0.522 μg equivalents/g tissue
  Tissue uptake, Choroid plexus: 9.734 μg equivalents/g tissue
  Tissue uptake, Meninges: 1.236 μg equivalents/g tissue
[5]; 6 h
  Tissue uptake, Blood (cardiac): 0.183 μg equivalents/g tissue
  Tissue uptake, Brain: 0.088 μg equivalents/g tissue
  Tissue uptake, Brain (striatum): 0.225 μg equivalents/g tissue
  Tissue uptake, Choroid plexus: 2.790 μg equivalents/g tissue
  Tissue uptake, Meninges: 1.239 μg equivalents/g tissue
[5]; 24 h
  Tissue uptake, Brain: 0.126 μg equivalents/g tissue
  Tissue uptake, Brain (striatum): 0.288 μg equivalents/g tissue
  Tissue uptake, Choroid plexus: 2.342 μg equivalents/g tissue
  Tissue uptake, Meninges: 4.881 μg equivalents/g tissue
[5]; 24 h, BLQ = <0.051 μg equivalents/g, 12.5 mg/kg
  Tissue uptake, Blood (cardiac): undetectable
[5]; 24 h, BLQ = <0.051 μg equivalents/g, listed as [^14C]GSK461364A, 12.5 mg/kg
  Tissue uptake, Blood (cardiac): BLQ^b
[5]; 24 h post-injection
  Drug remaining in the brain: 0.13–0.29 μg equivalents/ g
[6]; 231-BR cells treated with 5 and 10 nM
  pHH3 levels (Western blot): increase in pHH3 levels
[6]; 231-BR cells treated with 5 or 10 nM
  cleaved caspase 9 and cleaved caspase 3 (Western blot): Cleaved caspase 9 and cleaved caspase 3 were observed
[7]
  dose enhancement factor: 1.5
[8]; treatment started 3 days post-injection
  prolonged survival: 17%
[8]; treatment started day 3, 7 or 14 post-injection
  survival compared to the vehicle control group: extended survival to the same extent
[9]
  sensitivity in TP53 mutant cells: increased sensitivity
